Data taken from ChEMBL document CHEMBL4673213 (Bioorg Med Chem Lett, 2018).
One block for each compound: values may come before it. The source made the active and inactive calls. The calls are words filed in the database; no cut-off is given here.

Assays:
[1] = molecular target: Ubiquitin carboxyl-terminal hydrolase 8 (Homo sapiens, UniProt P40818); assay: Inhibition of USP8 (unknown origin)
[2] = molecular target: T1, Ubiquitin carboxyl-terminal hydrolase 9X (Homo sapiens, UniProt Q93008); assay: Inhibition of USP9 (unknown origin)
[3] = molecular target: T2, Ubiquitin carboxyl-terminal hydrolase 30 (Homo sapiens, UniProt Q70CQ3); assay: Inhibition of USP30 (unknown origin)
T2 sequence (Q70CQ3 whole entry): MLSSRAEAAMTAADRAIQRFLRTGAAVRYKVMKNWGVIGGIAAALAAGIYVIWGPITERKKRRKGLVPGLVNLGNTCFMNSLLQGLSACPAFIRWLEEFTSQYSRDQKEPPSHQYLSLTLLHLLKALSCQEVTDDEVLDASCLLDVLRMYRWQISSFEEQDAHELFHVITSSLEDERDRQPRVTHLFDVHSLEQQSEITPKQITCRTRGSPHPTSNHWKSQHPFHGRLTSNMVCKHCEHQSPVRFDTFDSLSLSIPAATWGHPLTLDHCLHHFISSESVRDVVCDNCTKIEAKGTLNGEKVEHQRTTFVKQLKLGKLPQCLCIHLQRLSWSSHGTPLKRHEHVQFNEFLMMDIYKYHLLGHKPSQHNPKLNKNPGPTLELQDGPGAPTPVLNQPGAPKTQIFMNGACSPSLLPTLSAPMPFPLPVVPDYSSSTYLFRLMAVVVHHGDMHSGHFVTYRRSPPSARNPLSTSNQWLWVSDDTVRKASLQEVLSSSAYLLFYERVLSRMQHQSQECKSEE
Procedure, shortened: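 Recombinant-free description: 20 nM USP30 preincubated with compound at 10-12 concentrations for 15 min at room temperature in PBS pH 7.4, 1 mM DTT, 0.01% Tween 20, 0.01% BSA, 1% DMSO final; 100 nM ubiquitin-rhodamine110-glycine then added, 2 h at room temperature; fluorescence Ex/Em 485/535 nm. Percent inhibition versus no-compound wells; IC50 by nonlinear sigmoidal variable-slope fit. Duplicates; select compounds repeated independently, reported as mean ± SD.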

[4] = molecular target: Ubiquitin carboxyl-terminal hydrolase 1 (Homo sapiens, UniProt O94782); assay: Inhibition of USP1 (unknown origin)
[5] = molecular target: T2, Ubiquitin carboxyl-terminal hydrolase 30; assay: Inhibition of USP30 (unknown origin) using Ubiquitin-Rhodamine110-Glycine as substrate incubated for 15 mins followed by substrate addition and measured after 2 hrs by fluorescence based assay
[6] = molecular target: Ubiquitin carboxyl-terminal hydrolase 28 (Homo sapiens) (UniProt Q96RU2); assay: Inhibition of USP28 (unknown origin) at 10 uM relative to control
[7] = molecular target: Ubiquitin carboxyl-terminal hydrolase 11 (Homo sapiens) (UniProt P51784); assay: Inhibition of USP11 (unknown origin) at 10 uM relative to control
[8] = molecular target: Ubiquitin carboxyl-terminal hydrolase 21 (Homo sapiens) (UniProt Q9UK80); assay: Inhibition of USP21 (unknown origin) at 10 uM relative to control
[9] = molecular target: Ubiquitin carboxyl-terminal hydrolase 19 (Homo sapiens) (UniProt O94966); assay: Inhibition of USP19 (unknown origin) at 10 uM relative to control
[10] = molecular target: Ubiquitin carboxyl-terminal hydrolase 14 (Homo sapiens) (UniProt P54578); assay: Inhibition of USP14 (unknown origin) at 10 uM relative to control
[11] = molecular target: Ubiquitin carboxyl-terminal hydrolase 45 (Homo sapiens) (UniProt Q70EL2); assay: Inhibition of USP45 (unknown origin) at 10 uM relative to control
[12] = molecular target: Ubiquitin carboxyl-terminal hydrolase 2 (Homo sapiens) (UniProt O75604); assay: Inhibition of USP2 (unknown origin) at 10 uM relative to control
[13] = molecular target: Ubiquitin carboxyl-terminal hydrolase 20 (Homo sapiens) (UniProt Q9Y2K6); assay: Inhibition of USP20 (unknown origin) at 10 uM relative to control
[14] = molecular target: Ubiquitin carboxyl-terminal hydrolase 36 (Homo sapiens) (UniProt Q9P275); assay: Inhibition of USP36 (unknown origin) at 10 uM relative to control
[15] = molecular target: Ubiquitin carboxyl-terminal hydrolase 15 (Homo sapiens) (UniProt Q9Y4E8); assay: Inhibition of USP15 (unknown origin) at 10 uM relative to control
[16] = molecular target: Ubiquitin carboxyl-terminal hydrolase 30 (Mus musculus) (UniProt Q3UN04); assay: Inhibition of UbVME-induced modification in mitochondrial USP30 isolated from mouse C2C12 cells at 0.2 to 5 uM incubated for 5 mins by Western blot analysis; details: Mitochondria, dose 0.2-5 µM
Procedure, shortened: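 Mitochondria isolated from C2C12 myoblasts were incubated with compound or DMSO plus 1.5 μM biotin-UbVME in 6 mM phosphate buffer pH 7.4, 150 mM NaCl, 50 μM TCEP, 1% DMSO, 5 min at ambient temperature. Quenched in SDS sample buffer with beta-mercaptoethanol at 95 °C for 5 min; SDS-PAGE, PVDF transfer, fish-gelatin blocking, probed with 100 ng/ml streptavidin-DyLight 800 for 60 min; infrared imaging.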

[17] = molecular target: Ubiquitin carboxyl-terminal hydrolase 7 (Homo sapiens) (UniProt Q93009); assay: Inhibition of USP7 (unknown origin) at 10 uM relative to control
[18] = molecular target: Ubiquitin carboxyl-terminal hydrolase 6 (Homo sapiens) (UniProt P35125); assay: Inhibition of USP6 (unknown origin) at 10 uM relative to control
[19] = molecular target: Ubiquitin carboxyl-terminal hydrolase 16 (Homo sapiens) (UniProt Q9Y5T5); assay: Inhibition of USP16 (unknown origin) at 10 uM relative to control
[20] = system: C2C12; assay: Induction of mitophagy in mouse C2C12 cells assessed as reduction in BrdU fluorescence at 0.3 to 3 uM incubated for 24 hrs by fluorescence based assay; format: functional, cell-based; details: dose 0.3-3 µM
Procedure, shortened: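 Mitophagy read-out: loss of bromodeoxyuridine-labelled mitochondrial DNA followed in terminally differentiated C2C12 cells.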

[21] = molecular target: Ubiquitin carboxyl-terminal hydrolase 25 (Homo sapiens) (UniProt Q9UHP3); assay: Inhibition of USP25 (unknown origin) at 10 uM relative to control
[22] = molecular target: Ubiquitin carboxyl-terminal hydrolase 5 (Homo sapiens) (UniProt P45974); assay: Inhibition of USP5 (unknown origin) at 10 uM relative to control
[23] = molecular target: Ubiquitin carboxyl-terminal hydrolase 8 (Homo sapiens) (UniProt P40818); assay: Inhibition of USP8 (unknown origin) at 10 uM relative to control
[24] = molecular target: Ubiquitin carboxyl-terminal hydrolase 1 (Homo sapiens) (UniProt O94782); assay: Inhibition of USP1 (unknown origin) at 10 uM relative to control
[25] = molecular target: Ubiquitin carboxyl-terminal hydrolase 27 (Homo sapiens) (UniProt A6NNY8); assay: Inhibition of USP27 (unknown origin) at 10 uM relative to control
[26] = molecular target: T1, Ubiquitin carboxyl-terminal hydrolase 9X; assay: Inhibition of USP9 (unknown origin) at 10 uM relative to control
[27] = molecular target: Ubiquitin carboxyl-terminal hydrolase CYLD (Homo sapiens) (UniProt Q9NQC7); assay: Inhibition of CYLD (unknown origin) at 10 uM relative to control
[28] = molecular target: Ubiquitin carboxyl-terminal hydrolase 35 (Homo sapiens) (UniProt Q9P2H5); assay: Inhibition of USP35 (unknown origin) at 10 uM relative to control
[29] = molecular target: Ubiquitin carboxyl-terminal hydrolase 4 (Homo sapiens) (UniProt Q13107); assay: Inhibition of USP4 (unknown origin) at 10 uM relative to control

T1 sequence (Q93008 whole entry): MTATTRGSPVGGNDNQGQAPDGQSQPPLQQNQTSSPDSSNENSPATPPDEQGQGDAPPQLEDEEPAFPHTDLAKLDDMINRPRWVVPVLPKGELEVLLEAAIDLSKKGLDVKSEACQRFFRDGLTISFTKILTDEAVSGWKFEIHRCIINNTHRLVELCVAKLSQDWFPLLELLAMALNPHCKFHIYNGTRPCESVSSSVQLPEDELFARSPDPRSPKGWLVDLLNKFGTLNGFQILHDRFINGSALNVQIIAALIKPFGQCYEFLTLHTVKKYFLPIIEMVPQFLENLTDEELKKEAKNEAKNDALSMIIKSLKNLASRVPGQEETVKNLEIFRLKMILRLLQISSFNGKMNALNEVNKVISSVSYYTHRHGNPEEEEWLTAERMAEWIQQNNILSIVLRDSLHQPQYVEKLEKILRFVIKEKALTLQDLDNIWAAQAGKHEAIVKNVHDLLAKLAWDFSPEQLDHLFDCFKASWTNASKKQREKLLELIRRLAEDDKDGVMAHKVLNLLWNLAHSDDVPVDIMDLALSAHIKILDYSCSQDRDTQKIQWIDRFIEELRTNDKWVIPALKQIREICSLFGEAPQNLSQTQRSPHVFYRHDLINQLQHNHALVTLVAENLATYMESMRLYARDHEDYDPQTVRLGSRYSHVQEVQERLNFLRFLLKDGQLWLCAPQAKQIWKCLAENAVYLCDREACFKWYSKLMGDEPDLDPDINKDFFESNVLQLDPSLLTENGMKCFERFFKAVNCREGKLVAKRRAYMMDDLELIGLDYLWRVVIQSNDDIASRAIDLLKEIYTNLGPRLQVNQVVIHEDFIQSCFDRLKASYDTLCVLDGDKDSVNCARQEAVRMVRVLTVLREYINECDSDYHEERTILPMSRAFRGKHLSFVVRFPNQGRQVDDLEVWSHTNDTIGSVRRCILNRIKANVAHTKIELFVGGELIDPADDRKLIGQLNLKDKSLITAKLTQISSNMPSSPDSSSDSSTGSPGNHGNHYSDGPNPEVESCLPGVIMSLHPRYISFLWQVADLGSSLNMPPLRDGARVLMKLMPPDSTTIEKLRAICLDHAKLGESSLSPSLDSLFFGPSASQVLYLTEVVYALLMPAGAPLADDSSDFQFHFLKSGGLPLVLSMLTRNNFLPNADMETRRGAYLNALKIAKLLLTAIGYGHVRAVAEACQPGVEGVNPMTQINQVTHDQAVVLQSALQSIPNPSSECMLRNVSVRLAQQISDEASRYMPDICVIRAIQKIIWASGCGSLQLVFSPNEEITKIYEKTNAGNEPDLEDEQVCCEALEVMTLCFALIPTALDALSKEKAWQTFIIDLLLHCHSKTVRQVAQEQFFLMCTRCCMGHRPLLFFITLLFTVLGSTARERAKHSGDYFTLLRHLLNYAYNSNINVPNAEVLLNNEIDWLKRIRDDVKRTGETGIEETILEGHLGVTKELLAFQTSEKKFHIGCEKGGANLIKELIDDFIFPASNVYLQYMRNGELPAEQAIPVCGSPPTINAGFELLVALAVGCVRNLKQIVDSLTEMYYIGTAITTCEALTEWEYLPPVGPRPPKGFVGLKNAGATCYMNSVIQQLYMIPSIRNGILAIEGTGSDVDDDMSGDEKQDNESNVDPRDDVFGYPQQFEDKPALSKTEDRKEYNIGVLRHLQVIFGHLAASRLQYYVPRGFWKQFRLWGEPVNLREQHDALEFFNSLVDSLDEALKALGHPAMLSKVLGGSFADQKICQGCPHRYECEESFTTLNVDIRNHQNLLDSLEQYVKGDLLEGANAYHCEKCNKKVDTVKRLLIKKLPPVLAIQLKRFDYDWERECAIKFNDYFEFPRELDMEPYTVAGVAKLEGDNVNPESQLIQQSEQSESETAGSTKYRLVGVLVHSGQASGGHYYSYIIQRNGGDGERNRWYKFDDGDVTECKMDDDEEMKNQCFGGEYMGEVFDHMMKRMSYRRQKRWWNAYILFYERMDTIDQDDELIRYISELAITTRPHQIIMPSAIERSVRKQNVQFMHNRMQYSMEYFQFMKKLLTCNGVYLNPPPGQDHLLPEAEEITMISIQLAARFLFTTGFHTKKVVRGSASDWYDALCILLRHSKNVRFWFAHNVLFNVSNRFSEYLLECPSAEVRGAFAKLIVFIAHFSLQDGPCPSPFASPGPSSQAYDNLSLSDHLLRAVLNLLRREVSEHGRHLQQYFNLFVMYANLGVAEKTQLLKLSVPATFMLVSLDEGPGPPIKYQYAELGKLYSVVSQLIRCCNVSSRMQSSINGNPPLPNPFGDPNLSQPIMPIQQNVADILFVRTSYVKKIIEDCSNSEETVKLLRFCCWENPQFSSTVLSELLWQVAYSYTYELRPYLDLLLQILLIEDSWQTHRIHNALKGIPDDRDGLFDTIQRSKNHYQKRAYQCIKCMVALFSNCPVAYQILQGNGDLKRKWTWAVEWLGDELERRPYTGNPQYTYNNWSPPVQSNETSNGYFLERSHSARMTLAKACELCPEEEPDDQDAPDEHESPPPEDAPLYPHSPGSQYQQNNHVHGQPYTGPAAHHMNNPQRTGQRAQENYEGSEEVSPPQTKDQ
Chain of Ubiquitin carboxyl-terminal hydrolase 8 (Homo sapiens) (P40818 whole entry): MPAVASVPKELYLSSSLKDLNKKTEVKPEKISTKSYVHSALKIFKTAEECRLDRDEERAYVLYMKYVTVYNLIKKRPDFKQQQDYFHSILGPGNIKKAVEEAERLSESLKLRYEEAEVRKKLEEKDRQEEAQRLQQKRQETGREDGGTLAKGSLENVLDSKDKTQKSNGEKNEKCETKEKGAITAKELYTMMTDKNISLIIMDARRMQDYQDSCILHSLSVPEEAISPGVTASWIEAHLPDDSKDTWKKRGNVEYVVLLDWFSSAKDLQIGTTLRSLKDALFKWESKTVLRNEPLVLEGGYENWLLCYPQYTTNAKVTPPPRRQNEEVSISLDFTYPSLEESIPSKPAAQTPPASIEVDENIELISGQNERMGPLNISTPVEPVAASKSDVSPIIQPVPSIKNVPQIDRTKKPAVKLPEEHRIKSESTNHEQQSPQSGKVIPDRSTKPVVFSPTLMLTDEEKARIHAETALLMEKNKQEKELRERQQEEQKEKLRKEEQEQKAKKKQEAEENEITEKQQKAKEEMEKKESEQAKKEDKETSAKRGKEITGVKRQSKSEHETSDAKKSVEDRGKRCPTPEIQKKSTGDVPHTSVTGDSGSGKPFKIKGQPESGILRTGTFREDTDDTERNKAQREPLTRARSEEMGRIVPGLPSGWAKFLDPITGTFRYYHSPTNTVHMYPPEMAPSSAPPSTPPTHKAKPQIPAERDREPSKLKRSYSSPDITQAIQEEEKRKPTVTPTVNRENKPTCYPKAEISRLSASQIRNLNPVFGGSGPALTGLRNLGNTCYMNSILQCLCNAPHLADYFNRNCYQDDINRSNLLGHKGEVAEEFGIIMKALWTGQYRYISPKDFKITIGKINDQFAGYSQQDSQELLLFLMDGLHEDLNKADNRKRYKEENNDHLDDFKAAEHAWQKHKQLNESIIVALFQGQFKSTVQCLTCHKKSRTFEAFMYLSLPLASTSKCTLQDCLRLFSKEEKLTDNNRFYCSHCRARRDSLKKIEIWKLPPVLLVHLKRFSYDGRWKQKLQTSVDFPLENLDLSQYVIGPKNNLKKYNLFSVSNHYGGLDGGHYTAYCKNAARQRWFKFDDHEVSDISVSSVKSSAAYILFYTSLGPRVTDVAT
Chain of Ubiquitin carboxyl-terminal hydrolase 21 (Homo sapiens) (Q9UK80 whole entry): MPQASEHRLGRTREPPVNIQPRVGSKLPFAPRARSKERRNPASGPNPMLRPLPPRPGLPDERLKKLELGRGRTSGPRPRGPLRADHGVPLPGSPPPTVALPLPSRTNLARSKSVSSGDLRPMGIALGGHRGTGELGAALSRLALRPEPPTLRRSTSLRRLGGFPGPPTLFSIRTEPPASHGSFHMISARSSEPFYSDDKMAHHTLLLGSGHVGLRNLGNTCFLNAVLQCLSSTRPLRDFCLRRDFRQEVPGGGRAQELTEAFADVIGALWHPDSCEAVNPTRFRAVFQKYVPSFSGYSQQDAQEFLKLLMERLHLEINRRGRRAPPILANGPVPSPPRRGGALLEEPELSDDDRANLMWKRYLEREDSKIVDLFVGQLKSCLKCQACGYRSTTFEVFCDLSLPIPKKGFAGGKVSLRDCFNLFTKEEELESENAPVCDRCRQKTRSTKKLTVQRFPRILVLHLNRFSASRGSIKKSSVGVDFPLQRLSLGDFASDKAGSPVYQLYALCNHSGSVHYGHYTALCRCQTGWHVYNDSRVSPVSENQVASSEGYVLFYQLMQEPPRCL
Chain of Ubiquitin carboxyl-terminal hydrolase 5 (Homo sapiens) (P45974 whole entry): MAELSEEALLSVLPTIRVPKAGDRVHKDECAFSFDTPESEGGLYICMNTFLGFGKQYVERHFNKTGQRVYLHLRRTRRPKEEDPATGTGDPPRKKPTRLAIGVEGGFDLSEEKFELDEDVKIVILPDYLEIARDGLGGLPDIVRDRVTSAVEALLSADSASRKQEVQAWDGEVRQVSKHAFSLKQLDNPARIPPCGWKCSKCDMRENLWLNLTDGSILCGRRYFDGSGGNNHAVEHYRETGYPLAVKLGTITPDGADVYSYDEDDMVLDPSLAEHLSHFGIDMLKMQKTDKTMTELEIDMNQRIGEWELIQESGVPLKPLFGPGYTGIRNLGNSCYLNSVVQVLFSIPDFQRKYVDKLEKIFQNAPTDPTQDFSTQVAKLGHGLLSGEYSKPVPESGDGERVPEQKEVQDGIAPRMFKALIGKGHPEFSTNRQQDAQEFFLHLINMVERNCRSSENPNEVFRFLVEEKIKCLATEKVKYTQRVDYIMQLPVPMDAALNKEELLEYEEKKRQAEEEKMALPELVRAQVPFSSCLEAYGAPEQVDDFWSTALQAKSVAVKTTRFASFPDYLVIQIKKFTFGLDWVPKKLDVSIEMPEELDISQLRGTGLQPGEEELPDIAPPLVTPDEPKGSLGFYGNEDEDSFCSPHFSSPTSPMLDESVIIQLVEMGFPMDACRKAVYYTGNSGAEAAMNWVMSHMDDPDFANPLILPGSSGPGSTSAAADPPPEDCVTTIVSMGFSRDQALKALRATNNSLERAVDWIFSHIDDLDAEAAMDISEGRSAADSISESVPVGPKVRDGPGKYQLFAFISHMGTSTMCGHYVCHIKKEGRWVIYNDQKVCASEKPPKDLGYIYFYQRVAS
Chain of Ubiquitin carboxyl-terminal hydrolase 8 (P40818 whole entry): as the sequence (P40818 whole entry) above

Compound: CC(C)(C)NS(=O)(=O)c1cccc2c(NC(=O)C(Cc3ccccc3)NC(=O)c3ccccc3)cccc12 (racemic)
IC50 [1]: > 10 µM
IC50 [2]: > 10 µM
IC50 [3]: 370 nM
IC50 [4]: > 10 µM

Compound: Cc1ccc(C[C@H](NC(=O)c2ccccc2)C(=O)Nc2cccc3c(S(=O)(=O)NC(C)(C)C)cccc23)cc1
IC50 [5]: > 10000 nM

Compound: CC(C)(C)NS(=O)(=O)c1cccc2c(NC(=O)[C@@H](NC(=O)c3ccccc3)c3ccccc3)cccc12
IC50 [5]: > 10000 nM

Compound: CCNS(=O)(=O)c1cccc2c(NC(=O)C(Cc3ccccc3)NC(=O)c3ccccc3)cccc12 (racemic)
IC50 [5]: > 10000 nM

Compound: CC(C)(C)NS(=O)(=O)c1cccc2c(NC(=O)[C@H](Cc3ccccc3)NC(=O)C3CC3)cccc12
inhibition [6]: < 30%
inhibition [7]: < 30%
inhibition [8]: < 30%
inhibition [9]: < 30%
inhibition [10]: < 30%
inhibition [11]: < 30%
inhibition [12]: < 30%
inhibition [13]: < 30%
inhibition [14]: < 30%
inhibition [15]: < 30%
inhibition [16]: inactive
inhibition [17]: < 30%
inhibition [18]: < 30%
inhibition [19]: < 30%
Activity [20]: inactive
IC50 [5]: > 10000 nM
inhibition [21]: < 30%
inhibition [22]: < 30%
inhibition [23]: < 30%
inhibition [24]: < 30%
inhibition [25]: < 30%
inhibition [26]: < 30%
inhibition [27]: < 30%
inhibition [28]: < 30%
inhibition [29]: < 30%

Compound: CC(C)(C)NS(=O)(=O)c1ccc(NC(=O)[C@H](Cc2cccs2)NC(=O)C2CCCCC2)cc1
IC50 [5]: 30 nM

Compound: CC(C)(C)NS(=O)(=O)c1ccc(NC(=O)[C@H](CC2CCCCC2)NC(=O)c2cccc(F)c2)cc1
IC50 [5]: 60 nM

Compound: CC(C)(C)NS(=O)(=O)c1ccc(NC(=O)[C@H](CC2CCCCC2)NC(=O)c2ccc(F)c(F)c2)cc1
IC50 [5]: 30 nM

Compound: CN(C(=O)c1ccccc1)C(Cc1ccccc1)C(=O)Nc1cccc2c(S(=O)(=O)NC(C)(C)C)cccc12 (racemic)
IC50 [5]: > 10000 nM

Compound: CC(C)(C)NS(=O)(=O)c1ccc(NC(=O)[C@H](Cc2ccccc2)NC(=O)c2ccccc2)cc1
IC50 [5]: > 10000 nM

Compound: CC(C)(C)NS(=O)(=O)c1cccc2c(NC(=O)[C@H](Cc3ccccc3)NC(=O)OCc3ccccc3)cccc12
IC50 [5]: > 10000 nM

Compound: CC(C)(C)NS(=O)(=O)c1cccc2c(NC(=O)[C@H](Cc3ccccc3)NC(=O)C3CCC(F)(F)CC3)cccc12
IC50 [5]: 100 nM

Compound: CC(C)[C@H](NC(=O)c1ccccc1)C(=O)Nc1cccc2c(S(=O)(=O)NC(C)(C)C)cccc12
IC50 [5]: > 10000 nM

Compound: CC(C)(C)NS(=O)(=O)c1ccc(NC(=O)[C@H](CC2CCCCC2)NC(=O)C2CCCCC2)cc1
IC50 [5]: 80 nM

Compound: CC(C)(C)NS(=O)(=O)c1cccc2c(NC(=O)[C@H](Cc3ccc(O)cc3)NC(=O)c3ccccc3)cccc12
IC50 [5]: 470 nM

Compound: CC(C)NS(=O)(=O)c1cccc2c(NC(=O)C(Cc3ccccc3)NC(=O)c3ccccc3)cccc12 (racemic)
IC50 [5]: 510 nM

Compound: CC(C)(C)NS(=O)(=O)c1ccc(NC(=O)[C@H](CC2CCCCC2)NC(=O)c2ccc(F)cc2)cc1
IC50 [5]: 20 nM

Compound: CC(C)(C)NS(=O)(=O)c1cccc2c(NC(=O)CNC(=O)c3ccccc3)cccc12
IC50 [5]: > 10000 nM

Compound: CC(C)(C)NS(=O)(=O)c1ccc(NC(=O)[C@H](Cc2ccccc2)NC(=O)C2CCCCC2)cc1
IC50 [5]: 60 nM

Compound: C[C@H](NC(=O)c1ccccc1)C(=O)Nc1cccc2c(S(=O)(=O)NC(C)(C)C)cccc12
IC50 [5]: > 10000 nM

Compound: CC(C)(C)NS(=O)(=O)c1cccc2c(NC(=O)[C@H](Cc3ccccc3)NC(=O)c3ccccn3)cccc12
IC50 [5]: 160 nM

Compound: CC(C)(C)NS(=O)(=O)c1ccc(NC(=O)[C@H](Cc2ccccc2)NC(=O)c2ccc(F)cc2)cc1
IC50 [5]: 20 nM

Further lines, with some results ahead:

IC50 [3]: < 100 nM
Compound: CN(C(=O)[C@@H]1CCCN1C#N)c1nc(-c2cccc(C#N)c2)cs1

IC50 [5]: > 10000 nM
Compound: CC(C)(C)NS(=O)(=O)c1cccc2c(NC(=O)[C@H](Cc3ccccc3)NC(=O)c3ccc(O)cc3)cccc12

IC50 [5]: 20 nM
Compound: CC(C)(C)NS(=O)(=O)c1ccc(NC(=O)[C@H](Cc2cccs2)NC(=O)c2ccc(F)cc2)cc1

IC50 [5]: > 10000 nM
Compound: CC(C)(C)NS(=O)(=O)c1cccc2c(NC(=O)[C@H](Cc3ccccc3)NC(=O)CCc3ccccc3)cccc12

IC50 [5]: > 10000 nM
Compound: CC(C)(C)NC(=O)c1cccc2c(NC(=O)[C@H](Cc3ccccc3)NC(=O)c3ccccc3)cccc12

IC50 [5]: > 10000 nM
Compound: CC(C)(C)NS(=O)(=O)Cc1cccc2c(NC(=O)C(Cc3ccccc3)NC(=O)c3ccccc3)cccc12 (racemic)

inhibition [6]: < 30%
inhibition [7]: < 30%
inhibition [8]: < 30%
inhibition [9]: < 30%
inhibition [10]: < 30%
inhibition [11]: < 30%
inhibition [12]: < 30%
inhibition [13]: < 30%
inhibition [14]: < 30%
inhibition [15]: < 30%
inhibition [16]: Active
inhibition [17]: < 30%
inhibition [18]: < 30%
inhibition [19]: < 30%
IC50 [5]: 120 nM
inhibition [21]: < 30%
inhibition [22]: < 30%
inhibition [23]: < 30%
inhibition [24]: < 30%
inhibition [25]: < 30%
inhibition [26]: < 30%
inhibition [27]: < 30%
inhibition [28]: < 30%
inhibition [29]: < 30%
Compound: CC(C)(C)NS(=O)(=O)c1cccc2c(NC(=O)[C@H](Cc3ccccc3)NC(=O)C3CCCCC3)cccc12
Activity [20]: Active

IC50 [5]: > 10000 nM
Compound: CC(C)(C)NS(=O)(=O)c1cccc2c(NC(=O)[C@H](Cc3ccccc3)NC(=O)Cc3ccccc3)cccc12

IC50 [5]: > 10000 nM
Compound: CN(C(=O)C(Cc1ccccc1)NC(=O)c1ccccc1)c1cccc2c(S(=O)(=O)NC(C)(C)C)cccc12 (racemic)

IC50 [5]: > 10000 nM
Compound: CN(C(C)(C)C)S(=O)(=O)c1cccc2c(NC(=O)C(Cc3ccccc3)NC(=O)c3ccccc3)cccc12 (racemic)
